One compound from publication PMC9279635 (Acta Pharmaceutica Sinica. B, 2021) can be followed below.

In experiment [1] the target is DDR1 (Homo sapiens, UniProt Q08345). The experiment is described as follows: ELISA kinase assay, DDR1. The format is biochemical. For orientation: ELISA stands for enzyme-linked immunosorbent assay.
For experiment [2], the target named is RET (Homo sapiens, UniProt P07949). The experiment can be described thus: ELISA kinase assay, RET. The experiment is classed as biochemical.
RET, sequence (P07949 29-1114): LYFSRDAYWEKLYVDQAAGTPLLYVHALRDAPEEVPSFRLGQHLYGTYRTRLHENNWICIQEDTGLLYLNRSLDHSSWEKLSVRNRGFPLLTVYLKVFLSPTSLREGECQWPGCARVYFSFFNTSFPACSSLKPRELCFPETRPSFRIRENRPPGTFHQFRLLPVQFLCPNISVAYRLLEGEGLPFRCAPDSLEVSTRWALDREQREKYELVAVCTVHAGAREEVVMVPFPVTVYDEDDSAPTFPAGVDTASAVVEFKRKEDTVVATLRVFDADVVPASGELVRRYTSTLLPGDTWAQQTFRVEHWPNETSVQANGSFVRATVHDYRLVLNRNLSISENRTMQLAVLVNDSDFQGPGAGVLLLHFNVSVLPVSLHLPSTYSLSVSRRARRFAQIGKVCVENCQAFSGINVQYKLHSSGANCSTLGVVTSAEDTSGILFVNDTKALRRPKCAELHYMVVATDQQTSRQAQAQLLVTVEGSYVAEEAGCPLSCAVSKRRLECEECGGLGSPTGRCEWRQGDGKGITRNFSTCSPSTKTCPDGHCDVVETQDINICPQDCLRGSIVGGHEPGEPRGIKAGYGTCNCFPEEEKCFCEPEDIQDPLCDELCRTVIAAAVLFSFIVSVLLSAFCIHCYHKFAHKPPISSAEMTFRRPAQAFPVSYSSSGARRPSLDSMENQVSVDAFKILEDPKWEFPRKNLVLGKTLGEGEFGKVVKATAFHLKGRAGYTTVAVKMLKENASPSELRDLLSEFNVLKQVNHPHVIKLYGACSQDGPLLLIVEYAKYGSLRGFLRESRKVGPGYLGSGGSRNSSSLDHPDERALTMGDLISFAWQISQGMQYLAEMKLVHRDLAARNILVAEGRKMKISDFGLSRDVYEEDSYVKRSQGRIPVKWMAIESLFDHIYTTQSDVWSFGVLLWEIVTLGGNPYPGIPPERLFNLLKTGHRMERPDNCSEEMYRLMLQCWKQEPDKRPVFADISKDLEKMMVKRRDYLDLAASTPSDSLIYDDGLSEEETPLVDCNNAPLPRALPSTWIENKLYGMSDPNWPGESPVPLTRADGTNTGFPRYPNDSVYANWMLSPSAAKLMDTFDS
The target in experiment [3] is T1, Flt-3 (Homo sapiens, UniProt P36888).
T1 sequence (P36888 27-993): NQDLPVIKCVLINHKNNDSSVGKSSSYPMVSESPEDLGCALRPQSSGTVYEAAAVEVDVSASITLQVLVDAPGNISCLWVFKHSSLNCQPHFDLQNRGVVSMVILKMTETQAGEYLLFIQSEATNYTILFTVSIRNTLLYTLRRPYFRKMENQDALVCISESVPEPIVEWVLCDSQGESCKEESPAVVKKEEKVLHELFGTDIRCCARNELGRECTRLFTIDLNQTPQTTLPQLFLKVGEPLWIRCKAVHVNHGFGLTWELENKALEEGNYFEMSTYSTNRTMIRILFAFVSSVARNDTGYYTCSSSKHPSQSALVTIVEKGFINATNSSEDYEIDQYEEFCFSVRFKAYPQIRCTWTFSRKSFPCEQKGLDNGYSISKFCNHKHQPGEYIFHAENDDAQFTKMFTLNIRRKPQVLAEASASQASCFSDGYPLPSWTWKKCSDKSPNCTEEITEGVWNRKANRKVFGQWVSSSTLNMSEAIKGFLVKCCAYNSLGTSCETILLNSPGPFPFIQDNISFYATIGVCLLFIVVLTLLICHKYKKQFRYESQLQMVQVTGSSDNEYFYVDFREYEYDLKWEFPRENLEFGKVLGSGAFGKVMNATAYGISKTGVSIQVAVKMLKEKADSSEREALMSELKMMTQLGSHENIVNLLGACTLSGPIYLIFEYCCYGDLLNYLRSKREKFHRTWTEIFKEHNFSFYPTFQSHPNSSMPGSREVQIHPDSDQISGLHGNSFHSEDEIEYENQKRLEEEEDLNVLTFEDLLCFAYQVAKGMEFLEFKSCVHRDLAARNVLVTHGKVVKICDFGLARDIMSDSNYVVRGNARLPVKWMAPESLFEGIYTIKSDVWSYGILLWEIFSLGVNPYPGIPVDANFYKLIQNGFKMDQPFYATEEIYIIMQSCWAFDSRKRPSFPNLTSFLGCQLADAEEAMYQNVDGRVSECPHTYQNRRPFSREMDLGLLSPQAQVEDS
The experiment is described as follows: ELISA kinase assay, Flt-3. The format is biochemical. Particulars: read-out: Flt-3 inhibition@100 nmol/L.

Experiment [4] addresses KDR (Homo sapiens, UniProt P35968). The experiment can be described thus: ELISA kinase assay, KDR. The format is biochemical. Particulars: 10 nmol/L.
The target of experiment [5] is ALK (Homo sapiens, UniProt Q9UM73). The experiment can be described thus: Kinase selectivity test, ALK. The format is biochemical. Particulars: 1 μmol/L.
ALK, sequence (Q9UM73 19-1620): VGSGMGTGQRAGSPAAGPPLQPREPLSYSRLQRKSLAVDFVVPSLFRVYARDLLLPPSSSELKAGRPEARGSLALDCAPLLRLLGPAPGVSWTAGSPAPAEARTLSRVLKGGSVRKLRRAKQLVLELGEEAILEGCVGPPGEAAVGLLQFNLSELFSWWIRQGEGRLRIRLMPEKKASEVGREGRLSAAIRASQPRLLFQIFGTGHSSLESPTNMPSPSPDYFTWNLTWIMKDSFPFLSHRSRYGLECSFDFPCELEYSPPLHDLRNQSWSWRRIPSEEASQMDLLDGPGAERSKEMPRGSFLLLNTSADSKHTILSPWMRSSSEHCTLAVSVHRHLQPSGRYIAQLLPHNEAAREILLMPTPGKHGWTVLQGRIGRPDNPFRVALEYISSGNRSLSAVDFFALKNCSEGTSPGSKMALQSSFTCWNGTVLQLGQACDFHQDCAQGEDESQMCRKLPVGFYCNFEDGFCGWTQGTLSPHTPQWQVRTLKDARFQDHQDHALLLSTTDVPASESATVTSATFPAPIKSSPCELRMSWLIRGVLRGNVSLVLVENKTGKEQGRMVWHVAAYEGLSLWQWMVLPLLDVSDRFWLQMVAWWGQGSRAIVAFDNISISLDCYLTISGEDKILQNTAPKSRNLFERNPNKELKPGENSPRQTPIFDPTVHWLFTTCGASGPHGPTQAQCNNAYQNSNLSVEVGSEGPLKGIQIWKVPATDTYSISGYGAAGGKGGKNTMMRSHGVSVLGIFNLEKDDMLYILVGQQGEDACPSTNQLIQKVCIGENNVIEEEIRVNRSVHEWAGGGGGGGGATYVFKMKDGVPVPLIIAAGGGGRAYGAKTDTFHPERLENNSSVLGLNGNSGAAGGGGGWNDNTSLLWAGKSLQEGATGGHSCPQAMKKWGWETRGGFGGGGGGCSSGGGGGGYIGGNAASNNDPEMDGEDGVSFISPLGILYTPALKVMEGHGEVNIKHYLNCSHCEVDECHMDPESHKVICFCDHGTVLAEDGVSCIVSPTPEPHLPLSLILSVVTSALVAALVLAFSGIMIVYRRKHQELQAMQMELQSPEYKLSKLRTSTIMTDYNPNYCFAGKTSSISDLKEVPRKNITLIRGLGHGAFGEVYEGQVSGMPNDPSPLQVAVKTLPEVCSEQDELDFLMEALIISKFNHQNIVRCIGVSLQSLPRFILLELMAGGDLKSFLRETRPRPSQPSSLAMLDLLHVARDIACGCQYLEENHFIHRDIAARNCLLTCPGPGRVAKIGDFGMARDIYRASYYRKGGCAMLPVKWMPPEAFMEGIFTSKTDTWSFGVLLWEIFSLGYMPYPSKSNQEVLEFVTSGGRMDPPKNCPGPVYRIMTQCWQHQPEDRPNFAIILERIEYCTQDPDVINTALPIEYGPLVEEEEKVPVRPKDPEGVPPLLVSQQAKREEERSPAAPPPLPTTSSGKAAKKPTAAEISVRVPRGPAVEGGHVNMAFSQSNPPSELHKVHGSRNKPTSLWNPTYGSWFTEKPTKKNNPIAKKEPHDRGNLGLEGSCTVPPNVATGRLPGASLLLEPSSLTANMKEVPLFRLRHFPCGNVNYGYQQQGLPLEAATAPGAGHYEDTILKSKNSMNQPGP
Experiment [6] deals with ABL (Homo sapiens, UniProt P00519). The experiment is described as follows: Kinase selectivity test, ABL. The format is biochemical. Particulars: 10 nmol/L.
The target of experiment [7] is VEGFR-1 (Homo sapiens, UniProt P17948). The experiment can be described thus: Kinase selectivity test, VEGFR-1. The experiment is classed as biochemical. The settings on record: 10 nmol/L.
Experiment [8] relates to PDGFR. The experiment can be described thus: Kinase selectivity test, PDGFR. The experiment is classed as biochemical. Particulars: 10 nmol/L.
In experiment [9] the target is EPH-A2 (Homo sapiens, UniProt P29317). The experiment is described as follows: Kinase selectivity test, EPH-A2. The experiment is classed as biochemical. The settings on record: 10 nmol/L.
EPH-A2, sequence (P29317 24-976): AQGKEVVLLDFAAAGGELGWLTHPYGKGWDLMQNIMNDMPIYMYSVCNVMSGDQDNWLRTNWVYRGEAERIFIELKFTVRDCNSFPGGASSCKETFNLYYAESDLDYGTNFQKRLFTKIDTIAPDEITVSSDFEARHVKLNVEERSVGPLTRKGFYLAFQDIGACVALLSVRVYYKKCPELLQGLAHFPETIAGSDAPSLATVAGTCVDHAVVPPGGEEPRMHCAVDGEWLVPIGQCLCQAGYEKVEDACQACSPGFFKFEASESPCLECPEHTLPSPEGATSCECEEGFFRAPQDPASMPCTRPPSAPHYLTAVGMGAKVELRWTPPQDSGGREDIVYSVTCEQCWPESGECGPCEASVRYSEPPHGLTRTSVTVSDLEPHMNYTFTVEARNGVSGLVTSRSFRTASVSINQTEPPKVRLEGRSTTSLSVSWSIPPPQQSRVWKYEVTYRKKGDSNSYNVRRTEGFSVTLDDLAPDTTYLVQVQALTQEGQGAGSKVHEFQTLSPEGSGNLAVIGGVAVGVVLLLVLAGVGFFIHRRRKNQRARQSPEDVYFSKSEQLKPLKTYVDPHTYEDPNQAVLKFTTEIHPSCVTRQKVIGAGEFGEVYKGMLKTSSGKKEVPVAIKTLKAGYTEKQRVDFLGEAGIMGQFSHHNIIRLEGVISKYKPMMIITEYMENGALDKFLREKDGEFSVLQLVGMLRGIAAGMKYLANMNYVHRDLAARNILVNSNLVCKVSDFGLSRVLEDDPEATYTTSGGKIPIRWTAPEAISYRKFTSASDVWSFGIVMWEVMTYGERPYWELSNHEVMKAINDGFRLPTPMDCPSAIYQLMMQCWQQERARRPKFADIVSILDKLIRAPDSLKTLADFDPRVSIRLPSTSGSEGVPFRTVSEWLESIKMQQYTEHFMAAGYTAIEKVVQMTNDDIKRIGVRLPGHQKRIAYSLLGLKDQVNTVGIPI
Experiment [10] has as its target T2, AXL (Homo sapiens, UniProt P30530).
T2 sequence (P30530 26-894): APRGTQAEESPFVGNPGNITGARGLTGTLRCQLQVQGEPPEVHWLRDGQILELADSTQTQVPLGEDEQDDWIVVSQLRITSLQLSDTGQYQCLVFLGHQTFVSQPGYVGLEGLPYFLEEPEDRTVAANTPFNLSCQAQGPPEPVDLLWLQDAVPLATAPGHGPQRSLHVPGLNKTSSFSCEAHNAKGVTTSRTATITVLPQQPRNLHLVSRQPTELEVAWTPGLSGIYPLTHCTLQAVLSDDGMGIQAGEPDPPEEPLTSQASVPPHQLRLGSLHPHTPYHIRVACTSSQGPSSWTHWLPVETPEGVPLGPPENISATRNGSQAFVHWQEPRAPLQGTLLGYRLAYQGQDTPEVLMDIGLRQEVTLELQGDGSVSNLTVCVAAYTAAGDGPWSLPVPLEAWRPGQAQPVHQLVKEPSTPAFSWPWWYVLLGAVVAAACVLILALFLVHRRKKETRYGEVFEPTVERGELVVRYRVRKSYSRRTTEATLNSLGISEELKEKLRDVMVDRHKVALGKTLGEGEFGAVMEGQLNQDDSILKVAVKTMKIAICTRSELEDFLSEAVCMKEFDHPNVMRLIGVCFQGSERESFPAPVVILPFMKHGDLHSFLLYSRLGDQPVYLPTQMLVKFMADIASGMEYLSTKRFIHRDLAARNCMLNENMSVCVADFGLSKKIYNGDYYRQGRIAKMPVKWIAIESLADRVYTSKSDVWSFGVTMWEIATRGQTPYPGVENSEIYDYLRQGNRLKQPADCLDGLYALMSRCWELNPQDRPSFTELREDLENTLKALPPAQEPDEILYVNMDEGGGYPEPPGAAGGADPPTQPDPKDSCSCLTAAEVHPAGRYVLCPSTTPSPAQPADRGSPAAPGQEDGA
The experiment can be described thus: Kinase selectivity test, AXL. The format is biochemical. Particulars: 10 nmol/L.

Experiment [11] addresses FGFR-1 (Homo sapiens, UniProt P11362). The experiment is described as follows: Kinase selectivity test, FGFR-1. The experiment is classed as biochemical. The settings on record: 10 nmol/L.
Experiment [12] deals with ErbB4 (Homo sapiens, UniProt Q15303). The experiment is described as follows: Kinase selectivity test, ErbB4. The experiment is classed as biochemical. The settings on record: 10 nmol/L.
Experiment [13] concerns the target c-Src (Homo sapiens, UniProt P12931). The experiment is described as follows: Kinase selectivity test, c-Src. The format is biochemical. The settings on record: 10 nmol/L.
The test system of experiment [14] is DDR2 phosphorylation in MRC-5. The experiment is described as follows: DDR2 phosphorylation in TGF-β stimulated MRC-5. The experiment is classed as cell-based. The settings on record: 1 μmol/L, MRC-5, 24 h TGF-β stimulation. In a few lines: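 Confluent MRC-5 fibroblasts are stimulated with TGF-β (5 ng/mL) and treated with a range of test compound concentrations for 24 h. Western blots are probed for phospho-DDR2, fibronectin, α-SMA, with GAPDH as loading control.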

Usually IC50 stands for the concentration that gives 50% inhibition. The low end stands for greater potency, the high end for weaker potency.

Bounds are passed on as bounds.

KDR, sequence (P35968 20-1356): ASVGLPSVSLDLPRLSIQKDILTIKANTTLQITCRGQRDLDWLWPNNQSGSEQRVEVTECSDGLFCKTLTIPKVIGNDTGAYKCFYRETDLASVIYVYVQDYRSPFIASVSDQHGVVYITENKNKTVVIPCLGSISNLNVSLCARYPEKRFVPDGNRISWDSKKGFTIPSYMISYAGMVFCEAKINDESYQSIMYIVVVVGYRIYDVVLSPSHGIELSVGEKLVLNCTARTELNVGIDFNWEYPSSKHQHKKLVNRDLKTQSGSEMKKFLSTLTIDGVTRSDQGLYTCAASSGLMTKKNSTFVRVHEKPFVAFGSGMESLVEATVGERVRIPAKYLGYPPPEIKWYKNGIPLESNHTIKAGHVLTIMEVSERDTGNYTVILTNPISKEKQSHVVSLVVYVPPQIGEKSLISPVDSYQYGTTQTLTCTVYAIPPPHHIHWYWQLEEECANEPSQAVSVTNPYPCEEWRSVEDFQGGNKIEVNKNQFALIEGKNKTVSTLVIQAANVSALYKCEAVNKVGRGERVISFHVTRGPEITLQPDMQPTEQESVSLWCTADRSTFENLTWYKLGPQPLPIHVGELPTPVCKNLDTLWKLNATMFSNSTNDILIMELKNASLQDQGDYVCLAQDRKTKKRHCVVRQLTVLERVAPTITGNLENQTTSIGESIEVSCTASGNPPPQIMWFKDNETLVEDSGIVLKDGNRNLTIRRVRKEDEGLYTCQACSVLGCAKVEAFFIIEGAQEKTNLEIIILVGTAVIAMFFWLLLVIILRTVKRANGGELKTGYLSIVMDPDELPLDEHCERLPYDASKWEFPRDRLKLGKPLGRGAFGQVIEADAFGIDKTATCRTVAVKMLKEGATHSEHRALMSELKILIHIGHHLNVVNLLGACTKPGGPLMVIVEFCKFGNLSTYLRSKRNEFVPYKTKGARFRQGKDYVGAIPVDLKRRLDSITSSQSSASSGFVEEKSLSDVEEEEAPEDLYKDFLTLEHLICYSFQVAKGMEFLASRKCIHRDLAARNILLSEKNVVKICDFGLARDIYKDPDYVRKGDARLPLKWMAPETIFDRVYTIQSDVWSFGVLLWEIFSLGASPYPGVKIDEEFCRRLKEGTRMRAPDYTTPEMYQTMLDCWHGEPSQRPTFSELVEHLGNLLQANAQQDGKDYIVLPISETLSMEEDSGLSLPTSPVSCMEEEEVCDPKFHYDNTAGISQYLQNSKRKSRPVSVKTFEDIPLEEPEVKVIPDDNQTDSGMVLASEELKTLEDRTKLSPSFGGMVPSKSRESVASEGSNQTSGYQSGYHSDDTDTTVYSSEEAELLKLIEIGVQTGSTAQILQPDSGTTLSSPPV

The compound `Cc1ccc(C(=O)Nc2cccc(C(F)(F)F)c2)cc1-c1ccc2nc(Nc3cnn(C)c3)ncc2c1` [Compound 22, 4-Methyl-3-(2-((1-methyl-1H-pyrazol-4-yl)amino)quinazolin-6-yl)-N-(3-(trifluoromethyl)phenyl)benzamide] returned a half-maximal inhibitory concentration (IC50) in [1] of 8.13 nM. Besides, the inhibition at 0.01 µM in experiment [2] (read-out: RET inhibition @10 nmol/L) is > 50%. Moreover, the figures for the inhibition at 0.1 µM in experiment [2] (read-out: RET inhibition @100 nmol/L) and in experiment [3] were 97.2% and 80.3%, respectively. Besides, in experiment [4], the KDR inhibition ratio entry is listed as “over 50%”. Further, the “inhibition ratio on ALK” value in [5] worked out at 18.5%. Also, the ABL inhibition ratio result in experiment [6] is listed as “over 50%”. Also, in experiment [7], the VEGFR-1 inhibition ratio result is given as “over 50%”. Also, the PDGFR inhibition ratio result in experiment [8] is listed as “over 50%”. Further, the EPH-A2 inhibition ratio entry in experiment [9] is listed as “over 50%”. Further, the AXL inhibition ratio entry in experiment [10] was “over 50%”. Besides, the FGFR-1 inhibition ratio result in experiment [11] is “over 50%”. Besides, the ErbB4 inhibition ratio entry in experiment [12] is recorded as “over 50%”. Moreover, the c-Src inhibition ratio entry in experiment [13] is “over 50%”. Moreover, the “inhibition of DDR2 phosphorylation” value in experiment [14] was “high inhibitory activity”.
